The source made the active and inactive calls. The calls are words filed in the database; no cut-off is given here.
Experiments:
Mus musculus [1] = test: Toxicity in CD1 mouse heart at 450 mg/kg, po after 3 days by histological study; type: organism-based; design: dose 450 mg/kg, route oral; conditions: in vivo, 72 h
Procedure, shortened: (§1)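 Healthy female CD1 mice (20–22 g), 5–7 per group, given a single oral (intragastric) or i.p. dose in saline:Tween 80 (4:1) vehicle. Sacrificed on day 3 after ether anaesthesia. Organs fixed in 10% aqueous formalin for histology. Scored against untreated animals from no change to +++ (many changes).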

Mus musculus [2] = test: Toxicity in CD1 mouse heart at 300 mg/kg, ip after 3 days by histological study; type: organism-based; design: dose 300 mg/kg, route intraperitoneal; conditions: in vivo, 72 h; procedure, shortened: as §1
Mus musculus [3] = test: Toxicity in CD1 mouse lung at 450 mg/kg, po after 3 days by histological study; type: organism-based; design: dose 450 mg/kg, route oral; conditions: in vivo, 72 h; procedure, shortened: as §1
Mus musculus [4] = test: Toxicity in CD1 mouse lung at 300 mg/kg, ip after 3 days by histological study; type: organism-based; design: dose 300 mg/kg, route intraperitoneal; conditions: in vivo, 72 h; procedure, shortened: as §1
Mus musculus [5] = test: Toxicity in CD1 mouse brain at 450 mg/kg, po after 3 days by histological study; type: organism-based; design: dose 450 mg/kg, route oral; conditions: in vivo, 72 h; procedure, shortened: as §1
Mus musculus [6] = test: Toxicity in CD1 mouse brain at 300 mg/kg, ip after 3 days by histological study; type: organism-based; design: dose 300 mg/kg, route intraperitoneal; conditions: in vivo, 72 h; procedure, shortened: as §1
Trypanosoma cruzi [7] = test: Growth inhibition of Trypanosoma cruzi Tulahuen 2 epimastigote at 5 uM after 5 days; type: functional; design: Activity: scale not given: the % may be the effect or the level left; conditions: for inhibition of growth at 5 µM: Trypanosoma cruzi, Tulahuen 2, 120 h, read-out: GI
Mus musculus [8] = test: Toxicity in CD1 mouse assessed as decrease in weight respect to day zero at 450 mg/kg, po after 3 days; type: organism-based; design: dose 450 mg/kg, route oral; scale not given: the % may be the effect or the level left; conditions: in vivo, 72 h
Procedure, shortened: (§2)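 Healthy 2-month-old female CD1 mice (20–22 g, 5–7 per group) received one dose. Oral doses of 450 or 300 mg/kg were given by intragastric syringe; i.p. doses of 300 or 150 mg/kg by injection. Drugs were suspended in saline:Tween 80 (4:1), and a vehicle-only control was included. Mice were weighed and observed daily for 3 days. Weight change is expressed as percent relative to day zero.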

Mus musculus [9] = test: Toxicity in CD1 mouse assessed as increase in weight respect to day zero at 300 mg/kg, ip after 3 days; type: organism-based; design: dose 300 mg/kg, route intraperitoneal; conditions: in vivo, 72 h; procedure, shortened: as §2
Mus musculus [10] = test: Toxicity in CD1 mouse assessed as leukocyte level at 450 mg/kg, po after 3 days; type: organism-based; design: dose 450 mg/kg, route oral; conditions: in vivo, 72 h
Procedure, shortened: (§3)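 Healthy female CD1 mice (5–7 per group) received a single oral dose of 450 mg/kg or an i.p. dose of 300 mg/kg, with vehicle controls. On day 3 they were sacrificed under ether anaesthesia. Blood was drawn from the subclavian artery and kept at 0 °C in EDTA or heparin. Leukocytes, haemoglobin, haematocrit, GPT and GOT were measured within 24 h and compared with normal ranges.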

Mus musculus [11] = test: Toxicity in CD1 mouse assessed as leukocyte level at 300 mg/kg, ip after 3 days; type: organism-based; design: dose 300 mg/kg, route intraperitoneal; conditions: in vivo, 72 h; procedure, shortened: as §3
Mus musculus [12] = test: Toxicity in CD1 mouse assessed as haemoglobin level at 450 mg/kg, po after 3 days; type: organism-based; design: dose 450 mg/kg, route oral; conditions: in vivo, 72 h; procedure, shortened: as §3
Mus musculus [13] = test: Toxicity in CD1 mouse assessed as haemoglobin level at 300 mg/kg, ip after 3 days; type: organism-based; design: dose 300 mg/kg, route intraperitoneal; conditions: in vivo, 72 h; procedure, shortened: as §3
Mus musculus [14] = test: Toxicity in CD1 mouse assessed as hematocrite level at 450 mg/kg, po after 3 days; type: organism-based; design: dose 450 mg/kg, route oral; conditions: in vivo, 72 h; procedure, shortened: as §3
Mus musculus [15] = test: Toxicity in CD1 mouse assessed as hematocrite level at 300 mg/kg, ip after 3 days; type: organism-based; design: dose 300 mg/kg, route intraperitoneal; conditions: in vivo, 72 h; procedure, shortened: as §3
Mus musculus [16] = test: Toxicity in CD1 mouse assessed as glutamic-pyruvate transaminase level at 450 mg/kg, po after 3 days; type: organism-based; design: dose 450 mg/kg, route oral; conditions: in vivo, 72 h; procedure, shortened: as §3
Mus musculus [17] = test: Toxicity in CD1 mouse assessed as glutamic-oxalacetate transaminase level at 450 mg/kg, po after 3 days; type: organism-based; design: dose 450 mg/kg, route oral; conditions: in vivo, 72 h; procedure, shortened: as §3
Mus musculus [18] = test: Toxicity in CD1 mouse liver at 300 mg/kg, ip after 3 days by histological study; type: organism-based; design: dose 300 mg/kg, route intraperitoneal; conditions: in vivo, 72 h; procedure, shortened: as §1
Mus musculus [19] = test: Toxicity in CD1 mouse liver at 450 mg/kg, po after 3 days by histological study; type: organism-based; design: dose 450 mg/kg, route oral; conditions: in vivo, 72 h; procedure, shortened: as §1
Mus musculus [20] = test: Toxicity in CD1 mouse intestine at 450 mg/kg, po after 3 days by histological study; type: organism-based; design: dose 450 mg/kg, route oral; conditions: in vivo, 72 h; procedure, shortened: as §1
Mus musculus [21] = test: Toxicity in CD1 mouse intestine at 300 mg/kg, ip after 3 days by histological study; type: organism-based; design: dose 300 mg/kg, route intraperitoneal; conditions: in vivo, 72 h; procedure, shortened: as §1
Mus musculus [22] = test: Toxicity in CD1 mouse kidney at 450 mg/kg, po after 3 days by histological study; type: organism-based; design: dose 450 mg/kg, route oral; conditions: in vivo, 72 h; procedure, shortened: as §1
Mus musculus [23] = test: Toxicity in CD1 mouse kidney at 300 mg/kg, ip after 3 days by histological study; type: organism-based; design: dose 300 mg/kg, route intraperitoneal; conditions: in vivo, 72 h; procedure, shortened: as §1
Trypanosoma cruzi [24] = test: Antitrypanosomal activity against Trypanosoma cruzi infected in po dosed CD1 mouse assessed as prevention of inflammatory infiltrates in heart administered daily for 14 days measured on day 45; type: functional, organism-based
Procedure, shortened: (§4)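 T. cruzi, a Uruguayan patient isolate, was inoculated intradermally into 2-month-old female CD1 mice (20–22 g). Dosing began on day 15 after parasitaemia was observed. Drugs were suspended in saline:Tween 80 (4:1) and given by intragastric syringe once daily for 14 days, with untreated controls. On day 45 after treatment start, heart and muscle sections were scored by two independent observers for amastigotes and inflammatory infiltrates. Groups had 5–7 mice.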

Trypanosoma cruzi [25] = test: Antitrypanosomal activity against Trypanosoma cruzi infected in po dosed CD1 mouse assessed as prevention of amastigote nest in heart administered daily for 14 days measured on day 45; type: functional, organism-based; procedure, shortened: as §4
Mus musculus [26] = test: Toxicity in CD1 mouse assessed as decrease in weight respect to day zero at 300 mg/kg, po after 3 days; type: organism-based; design: dose 300 mg/kg, route oral; scale not given: the % may be the effect or the level left; conditions: in vivo, 72 h; procedure, shortened: as §2
Mus musculus [27] = test: Toxicity in CD1 mouse assessed as survival at 450 mg/kg, po after 3 days; type: organism-based; design: dose 450 mg/kg, route oral; conditions: in vivo, 72 h
Procedure, shortened: (§5)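 Healthy 2-month-old female CD1 mice (20–22 g), groups of 5–7, given one oral dose by intragastric syringe or one i.p. injection. Compound suspended in saline:Tween 80 (4:1) with sonication just before dosing; vehicle-treated controls included. Weighed and observed daily over 3 days for skin, physical aspect, activity and faeces; survival recorded at day 3.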

Mus musculus [28] = test: Toxicity in CD1 mouse assessed as survival at 300 mg/kg, po after 3 days; type: organism-based; design: dose 300 mg/kg, route oral; conditions: in vivo, 72 h; procedure, shortened: as §5
Mus musculus [29] = test: Toxicity in CD1 mouse assessed as decrease in weight respect to day zero at 150 mg/kg, ip after 3 days; type: organism-based; design: dose 150 mg/kg, route intraperitoneal; scale not given: the % may be the effect or the level left; conditions: in vivo, 72 h; procedure, shortened: as §2
Mus musculus [30] = test: Toxicity in CD1 mouse assessed as survival at 300 mg/kg, ip after 3 days; type: organism-based; design: dose 300 mg/kg, route intraperitoneal; conditions: in vivo, 72 h; procedure, shortened: as §5
Mus musculus [31] = test: Toxicity in CD1 mouse assessed as survival at 150 mg/kg, ip after 3 days; type: organism-based; design: dose 150 mg/kg, route intraperitoneal; conditions: in vivo, 72 h; procedure, shortened: as §5
Mus musculus [32] = test: Toxicity in CD1 mouse assessed as glutamic-pyruvate transaminase level at 300 mg/kg, ip after 3 days; type: organism-based; design: dose 300 mg/kg, route intraperitoneal; conditions: in vivo, 72 h; procedure, shortened: as §3
Mus musculus [33] = test: Toxicity in CD1 mouse assessed as glutamic-oxalacetate transaminase level at 300 mg/kg, ip after 3 days; type: organism-based; design: dose 300 mg/kg, route intraperitoneal; conditions: in vivo, 72 h; procedure, shortened: as §3

| Compound | Activity (Mus musculus [1]) | Activity (Mus musculus [2]) | Activity (Mus musculus [3]) | Activity (Mus musculus [4]) | Activity (Mus musculus [5]) | Activity (Mus musculus [6]) | Activity (Mus musculus [8]) | Activity (Mus musculus [9]) | Activity (Mus musculus [10]) | Activity (Mus musculus [11]) | Activity (Mus musculus [12]) | Activity (Mus musculus [13]) | Activity (Mus musculus [15]) | Activity (Mus musculus [16]) | Activity (Mus musculus [18]) | Activity (Mus musculus [19]) | Activity (Mus musculus [20]) | Activity (Mus musculus [21]) | Activity (Mus musculus [22]) | Activity (Mus musculus [23]) | also measured |
| --- | --- | --- | --- | --- | --- | --- | --- | --- | --- | --- | --- | --- | --- | --- | --- | --- | --- | --- | --- | --- | --- |
| CCCCCCCCOC(=O)N/N=C/c1ccc([N+](=O)[O-])o1 | Non-toxic | Non-toxic | Non-toxic | Non-toxic | Non-toxic | Non-toxic | 11% | 4% | 6600 µL⁻¹ | 5300 µL⁻¹ | 11.9 g/dL | 13.8 g/dL | 43.6% | 30 IU/L | Toxic | Toxic | Non-toxic | Non-toxic | Non-toxic | Non-toxic | Activity (Trypanosoma cruzi [7]): 84%; Activity (Mus musculus [14]): 36.4%; Activity (Mus musculus [17]): 119 IU/L |
| CCCCNC(=O)N/N=C/c1ccc([N+](=O)[O-])o1 | Non-toxic | Non-toxic | Non-toxic | Non-toxic | Non-toxic | Non-toxic | 1% | – | – | – | – | – | – | – | Toxic | Toxic | Toxic | Non-toxic | Toxic | Toxic | Activity (Trypanosoma cruzi [24]): Active; Activity (Trypanosoma cruzi [25]): Active; inhibition of growth at 5 µM (Trypanosoma cruzi [7]): 30%; Activity (Mus musculus [26]): 4%; Activity (Mus musculus [27]): Non-toxic; Activity (Mus musculus [28]): Non-toxic; Activity (Mus musculus [29]): 6%; Activity (Mus musculus [30]): Toxic; Activity (Mus musculus [31]): Non-toxic |
| CCCCOC(=O)N/N=C/C=C/c1ccc([N+](=O)[O-])o1 | Non-toxic | Non-toxic | Non-toxic | Non-toxic | Non-toxic | Non-toxic | 2% | 2% | 26600 µL⁻¹ | 31800 µL⁻¹ | 13.5 g/dL | 11.8 g/dL | 37.2% | 22.6 IU/L | Toxic | Toxic | Non-toxic | Non-toxic | Non-toxic | Non-toxic | inhibition of growth at 5 µM (Trypanosoma cruzi [7]): 87%; Activity (Mus musculus [27]): Non-toxic; Activity (Mus musculus [30]): Non-toxic; Activity (Mus musculus [32]): 17 IU/L; Activity (Mus musculus [17]): 72 IU/L; Activity (Mus musculus [33]): 76.5 IU/L |

Source: ChEMBL document CHEMBL1154044, “5-Nitro-2-furyl derivative actives against Trypanosoma cruzi: preliminary in vivo studies” (Eur J Med Chem, 2009)
